In ChEMBL document CHEMBL1156410, “Design and synthesis of a combinatorial chemistry library of 7-acyl, 10-acyl, and 7,10-diacyl analogues of paclitaxel (taxol) using solid phase synthesis” (J Nat Prod, 2002):
In brackets after ≈: the same amount, converted by molar mass.

Tests used:
[1] = Induction of tubulin polymerization at 0.1 uM by DAPI fluorescence method relative to control
Summary of the method: (§1)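 Microplate assay in PMEG buffer (100 mM PIPES, 1 mM MgSO₄, 2 mM EGTA, 0.1 mM GTP, pH 6.9) containing ligand; DAPI final 10 µM, tubulin final 5 µM. Fluorescence followed at 37 °C, excitation 360/40 nm, emission 460/40 nm. Change in fluorescence normalized to the curve of 10 µM paclitaxel standard. Samples in duplicate, triplicate or quadruplicate; concentrations over 2 orders of magnitude tested.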

[2] = Induction of tubulin polymerization at 1 uM by DAPI fluorescence method relative to control; summary of the method: as §1
[3] = Induction of tubulin polymerization at 10 uM by DAPI fluorescence method relative to control; summary of the method: as §1
A2780 = test: Cytotoxicity against human A2780 cells; assay type: functional, cell-based
[4] = Induction of tubulin polymerization by DAPI fluorescence method; conditions: read-out: I50; summary of the method: as §1

Row | Activity [1] [%] | Activity [2] [%] | Activity [3] [%] | IC50 [4] [µM] | Structure (SMILES) | IC50 (A2780) [µg/mL]
1 | 10 | 26 | 53 |  | CC(=O)O[C@@]12CO[C@@H]1C[C@H](OC(=O)C1CC1)[C@@]1(C)C(=O)[C@H](OC(=O)OCc3ccccc3)C3=C(C)[C@@H](OC(=O)[C@H](O)[C@@H](NC(=O)c4ccccc4)c4ccccc4)C[C@@](O)([C@@H](OC(=O)c4ccccc4)[C@H]21)C3(C)C | 
2 | 13 | 54 | 114 |  | CCC(=O)O[C@H]1C(=O)[C@@]2(C)[C@H]([C@H](OC(=O)c3ccccc3)[C@]3(O)C[C@H](OC(=O)[C@H](O)[C@@H](NC(=O)c4ccccc4)c4ccccc4)C(C)=C1C3(C)C)[C@]1(OC(C)=O)CO[C@@H]1C[C@@H]2O | 
3 | 20 | 72 | 114 |  | CCC(=O)O[C@H]1C(=O)[C@]2(C)[C@@H](OC(=O)CCl)C[C@H]3OC[C@@]3(OC(C)=O)[C@H]2[C@H](OC(=O)c2ccccc2)[C@]2(O)C[C@H](OC(=O)[C@H](O)[C@@H](NC(=O)c3ccccc3)c3ccccc3)C(C)=C1C2(C)C | 
4 | 4 | 52 | 123 |  | CCCC(=O)O[C@H]1C[C@H]2OC[C@@]2(OC(C)=O)[C@H]2[C@H](OC(=O)c3ccccc3)[C@]3(O)C[C@H](OC(=O)[C@H](O)[C@@H](NC(=O)c4ccccc4)c4ccccc4)C(C)=C([C@@H](OC(=O)CC)C(=O)[C@]12C)C3(C)C | 
5 | 30 | 61 | 91 |  | CC(=O)O[C@@]12CO[C@@H]1C[C@H](OC(=O)C1CC1)[C@@]1(C)C(=O)[C@H](OC(=O)c3ccccc3)C3=C(C)[C@@H](OC(=O)[C@H](O)[C@@H](NC(=O)c4ccccc4)c4ccccc4)C[C@@](O)([C@@H](OC(=O)c4ccccc4)[C@H]21)C3(C)C | 
6 | 27 | 41 | 109 |  | C/C=C/C(=O)O[C@H]1C(=O)[C@]2(C)[C@@H](OC(=O)C3CC3)C[C@H]3OC[C@@]3(OC(C)=O)[C@H]2[C@H](OC(=O)c2ccccc2)[C@]2(O)C[C@H](OC(=O)[C@H](O)[C@@H](NC(=O)c3ccccc3)c3ccccc3)C(C)=C1C2(C)C | 
7 | 10 | 39 | 43 |  | CC(=O)O[C@@]12CO[C@@H]1C[C@H](OC(=O)C=C(C)C)[C@@]1(C)C(=O)[C@H](OC(=O)OCc3ccccc3)C3=C(C)[C@@H](OC(=O)[C@H](O)[C@@H](NC(=O)c4ccccc4)c4ccccc4)C[C@@](O)([C@@H](OC(=O)c4ccccc4)[C@H]21)C3(C)C | 
8 | 10 | 51 | 102 |  | CCCCC(=O)O[C@H]1C[C@H]2OC[C@@]2(OC(C)=O)[C@H]2[C@H](OC(=O)c3ccccc3)[C@]3(O)C[C@H](OC(=O)[C@H](O)[C@@H](NC(=O)c4ccccc4)c4ccccc4)C(C)=C([C@@H](OC(=O)CC)C(=O)[C@]12C)C3(C)C | 
9 |  |  |  | 4.34 | CC(=O)O[C@@]12CO[C@@H]1C[C@H](OC(=O)CN1CCN(c3ccc(C(C)=O)cc3)CC1)[C@@]1(C)C(=O)[C@H](O)C3=C(C)[C@@H](OC(=O)[C@H](O)[C@@H](NC(=O)c4ccccc4)c4ccccc4)C[C@@](O)([C@@H](OC(=O)c4ccccc4)[C@H]21)C3(C)C | 0.9 (≈ 0.852 µM)
10 | 26 | 80 | 117 |  | C/C=C/C(=O)O[C@H]1C(=O)[C@@]2(C)[C@H]([C@H](OC(=O)c3ccccc3)[C@]3(O)C[C@H](OC(=O)[C@H](O)[C@@H](NC(=O)c4ccccc4)c4ccccc4)C(C)=C1C3(C)C)[C@]1(OC(C)=O)CO[C@@H]1C[C@@H]2O | 
11 | 0 | 33 | 97 |  | CCC(=O)O[C@H]1C(=O)[C@]2(C)[C@@H](OC(=O)c3ccccc3)C[C@H]3OC[C@@]3(OC(C)=O)[C@H]2[C@H](OC(=O)c2ccccc2)[C@]2(O)C[C@H](OC(=O)[C@H](O)[C@@H](NC(=O)c3ccccc3)c3ccccc3)C(C)=C1C2(C)C | 
12 | 20 | 51 | 120 |  | CCC(=O)O[C@H]1C(=O)[C@]2(C)[C@@H](OC(=O)C=C(C)C)C[C@H]3OC[C@@]3(OC(C)=O)[C@H]2[C@H](OC(=O)c2ccccc2)[C@]2(O)C[C@H](OC(=O)[C@H](O)[C@@H](NC(=O)c3ccccc3)c3ccccc3)C(C)=C1C2(C)C | 
13 |  |  |  | 7.8 | CC(=O)O[C@@]12CO[C@@H]1C[C@H](OC(=O)CN1CCN(Cc3ccc4c(c3)OCO4)CC1)[C@@]1(C)C(=O)[C@H](O)C3=C(C)[C@@H](OC(=O)[C@H](O)[C@@H](NC(=O)c4ccccc4)c4ccccc4)C[C@@](O)([C@@H](OC(=O)c4ccccc4)[C@H]21)C3(C)C | 0.02 (≈ 0.0187 µM)
14 | 5 | 37 | 111 |  | CCC(=O)O[C@H]1C(=O)[C@]2(C)[C@@H](OC(=O)CC)C[C@H]3OC[C@@]3(OC(C)=O)[C@H]2[C@H](OC(=O)c2ccccc2)[C@]2(O)C[C@H](OC(=O)[C@H](O)[C@@H](NC(=O)c3ccccc3)c3ccccc3)C(C)=C1C2(C)C | 
15 | 6 | 62 | 113 |  | CCC(=O)O[C@H]1C(=O)[C@]2(C)[C@@H](OC(=O)C3CC3)C[C@H]3OC[C@@]3(OC(C)=O)[C@H]2[C@H](OC(=O)c2ccccc2)[C@]2(O)C[C@H](OC(=O)[C@H](O)[C@@H](NC(=O)c3ccccc3)c3ccccc3)C(C)=C1C2(C)C | 
16 | 46 | 78 | 113 |  | CC(=O)O[C@@]12CO[C@@H]1C[C@H](O)[C@@]1(C)C(=O)[C@H](OC(=O)c3ccccc3)C3=C(C)[C@@H](OC(=O)[C@H](O)[C@@H](NC(=O)c4ccccc4)c4ccccc4)C[C@@](O)([C@@H](OC(=O)c4ccccc4)[C@H]21)C3(C)C | 
17 |  |  |  | 2.04 | CC(=O)O[C@@]12CO[C@@H]1C[C@H](OC(=O)CN1Cc3ccccc3C1)[C@@]1(C)C(=O)[C@H](O)C3=C(C)[C@@H](OC(=O)[C@H](O)[C@@H](NC(=O)c4ccccc4)c4ccccc4)C[C@@](O)([C@@H](OC(=O)c4ccccc4)[C@H]21)C3(C)C | 
18 |  |  |  | 0.85 | CC(=O)O[C@@]12CO[C@@H]1C[C@H](OC(=O)CN1CCC(N3CCCC3)CC1)[C@@]1(C)C(=O)[C@H](O)C3=C(C)[C@@H](OC(=O)[C@H](O)[C@@H](NC(=O)c4ccccc4)c4ccccc4)C[C@@](O)([C@@H](OC(=O)c4ccccc4)[C@H]21)C3(C)C | 0.96 (≈ 0.954 µM)
19 |  |  |  |  | CC(=O)O[C@@]12CO[C@@H]1C[C@H](OC(=O)CN1CCNCC1)[C@@]1(C)C(=O)[C@H](O)C3=C(C)[C@@H](OC(=O)[C@H](O)[C@@H](NC(=O)c4ccccc4)c4ccccc4)C[C@@](O)([C@@H](OC(=O)c4ccccc4)[C@H]21)C3(C)C | 0.86 (≈ 0.917 µM)
20 |  |  |  | 0.59 | CC(=O)O[C@@]12CO[C@@H]1C[C@H](OC(=O)CN1CCN(C)CC1)[C@@]1(C)C(=O)[C@H](O)C3=C(C)[C@@H](OC(=O)[C@H](O)[C@@H](NC(=O)c4ccccc4)c4ccccc4)C[C@@](O)([C@@H](OC(=O)c4ccccc4)[C@H]21)C3(C)C | 0.67 (≈ 0.704 µM)
21 | 29 | 56 | 92 |  | CC(=O)O[C@@]12CO[C@@H]1C[C@H](OC(=O)CCl)[C@@]1(C)C(=O)[C@H](OC(=O)c3ccccc3)C3=C(C)[C@@H](OC(=O)[C@H](O)[C@@H](NC(=O)c4ccccc4)c4ccccc4)C[C@@](O)([C@@H](OC(=O)c4ccccc4)[C@H]21)C3(C)C | 
22 | 33 | 66 | 81 |  | C/C=C/C(=O)O[C@H]1C(=O)[C@]2(C)[C@@H](OC(=O)c3ccccc3)C[C@H]3OC[C@@]3(OC(C)=O)[C@H]2[C@H](OC(=O)c2ccccc2)[C@]2(O)C[C@H](OC(=O)[C@H](O)[C@@H](NC(=O)c3ccccc3)c3ccccc3)C(C)=C1C2(C)C | 
23 | 29 | 66 | 116 |  | C/C=C/C(=O)O[C@H]1C(=O)[C@]2(C)[C@@H](OC(=O)CCl)C[C@H]3OC[C@@]3(OC(C)=O)[C@H]2[C@H](OC(=O)c2ccccc2)[C@]2(O)C[C@H](OC(=O)[C@H](O)[C@@H](NC(=O)c3ccccc3)c3ccccc3)C(C)=C1C2(C)C | 
24 | 10 | 32 | 33 |  | CC(=O)O[C@@]12CO[C@@H]1C[C@H](OC(=O)c1ccccc1)[C@@]1(C)C(=O)[C@H](OC(=O)OCc3ccccc3)C3=C(C)[C@@H](OC(=O)[C@H](O)[C@@H](NC(=O)c4ccccc4)c4ccccc4)C[C@@](O)([C@@H](OC(=O)c4ccccc4)[C@H]21)C3(C)C | 
25 | 22 | 52 | 78 |  | COc1cccc(C(=O)O[C@H]2C[C@H]3OC[C@@]3(OC(C)=O)[C@H]3[C@H](OC(=O)c4ccccc4)[C@]4(O)C[C@H](OC(=O)[C@H](O)[C@@H](NC(=O)c5ccccc5)c5ccccc5)C(C)=C([C@@H](OC(=O)c5ccccc5)C(=O)[C@]23C)C4(C)C)c1 | 
26 | 5 | 44 | 111 |  | CCC(=O)O[C@H]1C(=O)[C@]2(C)[C@@H](OC(C)=O)C[C@H]3OC[C@@]3(OC(C)=O)[C@H]2[C@H](OC(=O)c2ccccc2)[C@]2(O)C[C@H](OC(=O)[C@H](O)[C@@H](NC(=O)c3ccccc3)c3ccccc3)C(C)=C1C2(C)C | 
27 | 0 | 3 | 24 |  | CCC(=O)O[C@H]1C[C@H]2OC[C@@]2(OC(C)=O)[C@H]2[C@H](OC(=O)c3ccccc3)[C@]3(O)C[C@H](OC(=O)[C@H](O)[C@@H](NC(=O)c4ccccc4)c4ccccc4)C(C)=C([C@@H](OC(=O)OCc4ccccc4)C(=O)[C@]12C)C3(C)C | 
28 | 0 | 20 | 48 |  | CC(=O)O[C@@]12CO[C@@H]1C[C@H](OC(=O)CCl)[C@@]1(C)C(=O)[C@H](OC(=O)OCc3ccccc3)C3=C(C)[C@@H](OC(=O)[C@H](O)[C@@H](NC(=O)c4ccccc4)c4ccccc4)C[C@@](O)([C@@H](OC(=O)c4ccccc4)[C@H]21)C3(C)C | 
29 | 34 | 83 | 115 |  | CC(=O)O[C@@]12CO[C@@H]1C[C@H](O)[C@@]1(C)C(=O)[C@H](OC(=O)OCc3ccccc3)C3=C(C)[C@@H](OC(=O)[C@H](O)[C@@H](NC(=O)c4ccccc4)c4ccccc4)C[C@@](O)([C@@H](OC(=O)c4ccccc4)[C@H]21)C3(C)C | 
